In ChEMBL document CHEMBL1128471, “Reversible inhibitors of the gastric (H+/K+)-ATPase. 4. Identification of an inhibitor with an intermediate duration of action” (J Med Chem, 1995):
pIC50: −log10 of the molar value.

What was measured:
[1] = molecular target: Potassium-transporting ATPase (Sus scrofa, UniProt P19156); experiment: (§1) Inhibition of K+ -stimulated gastric ATPase activity was measured using lyophilized gastric vesicles at pH 7; format: tissue-based, Stomach
Method in brief: (§2)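 K+-stimulated ATPase activity was measured in lyophilized (permeabilized) gastric vesicles at pH 7. The value is an IC50, or percent inhibition at the stated concentration where no IC50 could be determined.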

[2] = system: Canis familiaris; experiment: Mean percent peak inhibition of histamine-stimulated gastric acid secretion in the heidenhain pouch dog following a single dose of 1 umol/kg through iv administration.; format: functional; settings: Canis lupus familiaris, Stomach
[3] = molecular target: T1, Potassium-transporting ATPase (Rattus norvegicus) (UniProt P09626+P18598); experiment: Inhibition of pentagastrin-stimulated gastric acid secretion in the anesthetized rat after iv administration; format: functional, organism-based; settings: Stomach
Method in brief: (§3)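 Anesthetized, lumen-perfused rats were given pentagastrin to stimulate gastric acid secretion, and compounds were given iv. The value is an ED50 (µmol/kg iv) with 95% confidence limits, or percent inhibition ± SEM at a single 10 µmol/kg iv dose.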

[4] = molecular target: Potassium-transporting ATPase (Sus scrofa) (UniProt P18434+P19156); experiment: as §1; format: tissue-based; design: concentration or dose not given beside the values; settings: Stomach; concentration not given here; method in brief: as §2
[5] = molecular target: T1, Potassium-transporting ATPase (Rattus norvegicus); experiment: Inhibition of pentagastrin-stimulated gastric acid secretion at a single dose of 10 umol/kg.; format: functional; settings: Stomach; method in brief: as §3
[6] = system: Canis familiaris; experiment: Mean percent peak inhibition of histamine-stimulated gastric acid secretion in the heidenhain pouch dog following a single dose of 4 umol/kg through oral administration.; format: functional; settings: Canis lupus familiaris, Stomach

Potassium-transporting ATPase, sequence (P18434 whole entry): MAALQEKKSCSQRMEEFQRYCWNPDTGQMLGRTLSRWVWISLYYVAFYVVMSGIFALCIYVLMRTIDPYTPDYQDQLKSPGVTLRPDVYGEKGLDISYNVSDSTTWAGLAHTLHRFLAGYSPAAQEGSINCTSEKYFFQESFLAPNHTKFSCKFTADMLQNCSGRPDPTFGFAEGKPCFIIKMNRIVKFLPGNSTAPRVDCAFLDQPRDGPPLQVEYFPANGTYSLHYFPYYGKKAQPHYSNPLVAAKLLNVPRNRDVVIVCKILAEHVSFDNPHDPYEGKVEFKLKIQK
Potassium-transporting ATPase, sequence (P19156 whole entry): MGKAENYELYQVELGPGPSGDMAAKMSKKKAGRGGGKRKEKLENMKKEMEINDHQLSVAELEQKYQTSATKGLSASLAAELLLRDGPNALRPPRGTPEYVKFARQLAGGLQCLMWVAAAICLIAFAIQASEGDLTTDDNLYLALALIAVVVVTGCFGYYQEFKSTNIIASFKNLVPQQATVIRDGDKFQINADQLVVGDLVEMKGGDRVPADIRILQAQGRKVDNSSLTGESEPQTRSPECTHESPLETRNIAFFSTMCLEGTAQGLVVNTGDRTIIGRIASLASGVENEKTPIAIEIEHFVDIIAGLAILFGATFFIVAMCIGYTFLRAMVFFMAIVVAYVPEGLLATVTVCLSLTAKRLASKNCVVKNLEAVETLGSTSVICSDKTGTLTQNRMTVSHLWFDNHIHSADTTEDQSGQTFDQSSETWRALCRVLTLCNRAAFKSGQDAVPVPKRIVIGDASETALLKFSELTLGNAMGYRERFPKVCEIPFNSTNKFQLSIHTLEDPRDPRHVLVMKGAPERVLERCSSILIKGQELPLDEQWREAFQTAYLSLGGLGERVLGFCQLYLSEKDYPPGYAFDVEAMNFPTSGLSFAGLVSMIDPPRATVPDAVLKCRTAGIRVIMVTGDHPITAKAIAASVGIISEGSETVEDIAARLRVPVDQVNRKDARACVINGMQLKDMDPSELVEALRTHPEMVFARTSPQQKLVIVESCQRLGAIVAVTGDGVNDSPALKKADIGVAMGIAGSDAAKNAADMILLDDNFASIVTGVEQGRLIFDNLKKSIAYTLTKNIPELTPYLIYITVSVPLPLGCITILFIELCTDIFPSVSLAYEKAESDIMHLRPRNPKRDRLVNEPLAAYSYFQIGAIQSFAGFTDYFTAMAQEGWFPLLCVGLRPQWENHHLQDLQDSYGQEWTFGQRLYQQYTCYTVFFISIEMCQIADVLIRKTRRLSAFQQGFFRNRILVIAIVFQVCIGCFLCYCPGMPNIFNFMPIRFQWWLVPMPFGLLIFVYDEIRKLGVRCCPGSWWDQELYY

Structure (SMILES) | pIC50 [1] | inhibition in vivo at 1 µmol/kg [2] [%] | ED50 [3] [µmol/kg] | inhibition [4] [%] | inhibition [5] [%] | inhibition in vivo at 4 µmol/kg [6] [%]
Cc1cc(O)ccc1Nc1c(C(=O)C(C)C)cnc2c(CO)cccc12 | 7.44 | 47 | 1.72 |  |  | 
CCCC(=O)c1cnc2c(OC)cccc2c1Nc1ccc(CO)cc1 |  |  |  | 38 |  | 
CCCC(=O)c1cnc2c(OC)cccc2c1Nc1ccc(O)c(Cl)c1 |  |  |  | 16 |  | 
CCCC(=O)c1cnc2c(C)cccc2c1Nc1ccccc1F |  |  |  | 53 | 29 | 
CCC(=O)c1cnc2c(CO)cccc2c1Nc1ccc(O)cc1C | 6.74 | 59 |  |  | 90 | 24
CCCC(=O)c1cnc2c(CO)cccc2c1Nc1ccc(O)cc1C |  | 64 | 2.09 |  |  | 29
CCCC(=O)c1cnc2c(OCCO)cccc2c1Nc1ccc(F)cc1C |  | 44 | 2.92 |  |  | 80
CCCC(=O)c1cnc2c(OC)cccc2c1Nc1c(C)cccc1C | 5.80 | 62 | 5.24 |  |  | 75
CCCC(=O)c1cnc2c(C)cccc2c1Nc1ccccc1CC | 5.54 | 66 | 3.05 |  |  | 
CCCC(=O)c1cnc2c(OCCCNC(C)=O)cccc2c1Nc1c(C)cccc1C | 5.74 | 86 |  |  | 75 | 40
CCCC(=O)c1cnc2c(C)cccc2c1Nc1ccc(Cl)cc1Cl |  |  |  | 31 |  | 
CCCC(=O)c1cnc2c(CO)cccc2c1Nc1ccccc1C |  | 39 | 1.72 |  |  | 56
CCCC(=O)c1cnc2c(OC)cccc2c1Nc1ccc(OC(=O)CC)cc1C | 4.72 |  |  |  |  | 45
CCC(=O)c1cnc2c(OCCO)cccc2c1Nc1ccccc1C | 6.12 | 82 | 1.72 |  |  | 82
CCCC(=O)c1cnc2c(OCCOC)cccc2c1Nc1ccccc1C |  | 51 | 2.75 |  |  | 81
CCCC(=O)c1cnc2c(OC)cccc2c1Nc1ccc(F)cc1C | 5.64 | 36 | 3.9 |  |  | 64
CCCC(=O)c1cnc2c(C)cccc2c1Nc1cc(C)ccc1OC |  |  |  | 56 |  | 
CCCC(=O)c1cnc2c(OC)cccc2c1Nc1ccccc1OC | 5.82 | 73 | 3.56 |  |  | 18
COCCOc1cccc2c(Nc3ccccc3C)c(C(=O)C(C)C)cnc12 | 5.85 | 65 | 3.61 |  |  | 86
CCCC(=O)c1cnc2c(OC)cccc2c1Nc1cc(F)cc(F)c1 |  |  |  | 63 |  | 
CCCC(=O)c1cnc2c(OCCOCCO)cccc2c1Nc1ccccc1C |  | 52 | 1.89 |  |  | 
CCCC(=O)c1cnc2c(C(C)O)cccc2c1Nc1ccccc1C (configuration not stated) | 6.43 | 46 | 3.69 |  |  | 49
CCC(=O)c1cnc2c(OCCO)cccc2c1Nc1ccc(F)cc1C | 5.70 | 58 | 2.85 |  |  | 72
CCCC(=O)c1cnc2c(OCCO)cccc2c1Nc1ccccc1C |  | 64 | 2.4 |  |  | 96
Cc1cc(F)ccc1Nc1c(C(=O)C(C)C)cnc2c(CO)cccc12 |  | 59 | 3.57 |  |  | 42

Structure (SMILES) | pIC50 [1] | inhibition in vivo at 1 µmol/kg [2] [%] | ED50 [3] [µmol/kg] | inhibition [4] [%] | inhibition [5] [%] | inhibition in vivo at 4 µmol/kg [6] [%]
Cc1cc(F)ccc1Nc1c(C(=O)C(C)C)cnc2c(OCCO)cccc12 | 5.80 | 66 | 4.2 |  |  | 75
CCC(=O)c1cnc2c(CO)cccc2c1Nc1ccccc1C | 6.42 | 83 |  |  | 74 | 35
CCCC(=O)c1cnc2c(C)cccc2c1Nc1ccc(Cl)cc1C |  |  |  | 15 |  | 
CCCC(=O)c1cnc2c(F)cccc2c1Nc1ccc(O)cc1C | 6.15 | 31 | 4.66 |  |  | 17
CCCC(=O)c1cnc2c(C(C)O)cccc2c1Nc1ccc(O)cc1C (configuration not stated) | 7.21 | 30 | 2.74 |  |  | 
CCCC(=O)c1cnc2c(OC)cccc2c1Nc1ccccc1C | 5.77 | 67 | 2.6 |  |  | 83
CCCC(=O)c1cnc2c(OC)cccc2c1Nc1c(C)cc(O)cc1C | 6.30 | 32 | 6.4 |  |  | 25
CCCC(=O)c1cnc2c(OC)cccc2c1Nc1cc(F)c(O)c(F)c1 |  |  |  | 11 |  | 
CCCC(=O)c1cnc2c(OC)cccc2c1Nc1ccc(N2CCCC2)cc1C |  |  |  | 5 | 0 | 
CCCC(=O)c1cnc2c(OC)cccc2c1Nc1ccccc1CC | 6.05 | 77 | 2.35 |  |  | 85
CCCC(=O)c1cnc2c(C)cccc2c1Nc1ccc(OC)cc1OC | 5.62 | 41 | 3.9 |  |  | 
CCCC(=O)c1cnc2c(CCCO)cccc2c1Nc1ccccc1C | 5.59 |  |  |  | 63 | 48
CCCC(=O)c1cnc2c(OC)cccc2c1Nc1ccc(OC)cc1C | 5.90 | 71 | 7.61 |  |  | 
Cc1ccccc1Nc1c(C(=O)C(C)C)cnc2c(OCCO)cccc12 | 6.00 | 56 | 2.07 |  |  | 54
CCCC(=O)c1cnc2c(OCCOC)cccc2c1Nc1ccc(F)cc1C | 5.46 | 65 | 2.91 |  |  | 46
CCCC(=O)c1cnc2c(C)cccc2c1Nc1ccccc1OC | 5.66 |  | 3.98 |  |  | 
CCCC(=O)c1cnc2c(OC)cccc2c1Nc1ccc(O)c(F)c1 |  |  |  | 40 |  | 
CCC(=O)c1cnc2c(OCCOC)cccc2c1Nc1ccccc1C | 6.11 | 80 | 1.92 |  |  | 66
CCCC(=O)c1cnc2c(OC)cccc2c1Nc1ccc(O)cc1C | 6.68 | 76 | 1.98 |  |  | 46
CCCC(=O)c1cnc2c(OC)cccc2c1Nc1cccc(C)c1C | 5.85 | 77 |  |  | 60 | 67
CCCC(=O)c1cnc2c(C)cccc2c1Nc1c(C)cccc1C | 5.51 | 45 | 2.88 |  |  | 
CCCC(=O)c1cnc2c(C)cccc2c1Nc1ccccc1C | 5.52 | 38 | 3.12 |  |  | 
CCCC(=O)c1cnc2c(Oc3cnccn3)cccc2c1Nc1ccccc1C | 5.70 | 49 | 2.9 |  |  | 43
CCCC(=O)c1cnc2c(OCCOCCOCCO)cccc2c1Nc1ccccc1C |  | 20 |  |  |  | 78
CCCC(=O)c1cnc2c(OC)cccc2c1Nc1ccc(O)c(CN(C)C)c1 |  |  |  | 35 |  | 
